HNF4A DNA FP = change in binding of human HNF4 alpha to DNA. 0.3% of 360,000 active. P41235. activity change, % at 10 µM. HNF4a-FITC DNA binding, fluorescence polarization, 1 h; in the data active = activity change above about 30%, passing the limit was not always enough
ASAP1 inh = inhibitors of human ASAP1 ArfGAP activity | Q9ULH1 | ASAP1-stimulated ARF1 GTP hydrolysis, GDP FP detection | inhibition, % at 16.5 µM | 0.19% of 360,000 active | AID 624377; in the data active = inhibition above about 25%;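 note: 0% = vehicle with enzyme and substrate and 100% = no enzyme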
Target sequence (Q9ULH1 325-724 limits assumed): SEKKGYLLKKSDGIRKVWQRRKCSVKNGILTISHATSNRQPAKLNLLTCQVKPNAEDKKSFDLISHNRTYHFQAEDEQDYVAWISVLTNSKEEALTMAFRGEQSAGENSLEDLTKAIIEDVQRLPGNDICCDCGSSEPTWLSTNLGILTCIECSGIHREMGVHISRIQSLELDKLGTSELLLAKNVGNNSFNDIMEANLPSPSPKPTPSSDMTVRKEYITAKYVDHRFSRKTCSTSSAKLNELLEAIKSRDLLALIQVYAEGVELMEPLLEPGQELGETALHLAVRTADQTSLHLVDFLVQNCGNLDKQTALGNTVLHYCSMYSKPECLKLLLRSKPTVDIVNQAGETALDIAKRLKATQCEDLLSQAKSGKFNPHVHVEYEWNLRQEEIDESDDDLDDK
CSN inh = inhibitors of human CSN-mediated cullin deneddylation | Purified CSN, SCF-Nedd8-OG deneddylation, fluorescence polarization | inhibition, % at 12.5 µM | 0.38% of 360,000 active | AID 651999;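 active = pattern-corrected inhibition above about 35%, with an unprinted fluorescence ratio check between 0.5 and 1.5, limit read from the data, passing the limit was not always enough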;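 note: 0% = enzyme with substrate and 100% = substrate without enzyme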
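Assay system: purified human Csn5 enzyme expressed in HEK293T cells; Input: 0.24 nM Csn5 enzyme, final concentration; Reagent: 10 nM SCFSkp2-Nedd8OG; Compound dosing: 12.5 µM single point; Times: reaction 90 min, room temperature; Technique: fluorescence polarization readout.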
ARFGAP1 inhibitor = inhibits rat ARF GTPase activating protein 1; inhibition, % at 16.5 µM; AID 651572; 0.26% of 360,000 active; Arfgap1-stimulated ARF1 GTP hydrolysis, GDP FP detection;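 active = inhibition above a per-plate limit, mean inhibition of low control wells plus 3 SD, cut at about 25% in these data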;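 note: 0% = DMSO wells with enzyme and 100% = wells lacking Arfgap1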
Target sequence (Q62848 1-136 limits assumed): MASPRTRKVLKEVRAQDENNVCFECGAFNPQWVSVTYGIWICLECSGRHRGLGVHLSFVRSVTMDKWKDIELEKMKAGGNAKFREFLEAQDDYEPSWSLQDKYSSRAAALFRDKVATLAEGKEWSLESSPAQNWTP
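Material – truncated rat Arfgap1 GAP domain · Buffer or medium – HEPES-based buffer, pH 7.5 · Reagent – human ARF1(Δ1-17)-GTP substrate · Dosing – 16.5 µM single point, 1.26% DMSO · Schedule – GTP hydrolysis reaction 2 h at 25 °C · Technique – GDP detection by fluorescence polarization · Benchmarks – No-Arfgap1 wells (100%) versus DMSO full-reaction wells (0%) · Repeats – single replicate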
The depositor's hits bear a star. In the library only some 0.95% were active in any assay of this set; here they are far more common.

COc1ccc([N+](=O)[O-])cc1NC(=O)c1ccc(N2C(=O)CCC2=O)cc1 was read as HNF4A DNA FP 7, ASAP1 inh -1, CSN inh -1 and ARFGAP1 inhibitor 12.
For O=C(NCc1ccccc1)C(=O)NCC1OCCN1S(=O)(=O)c1ccc([N+](=O)[O-])cc1 (stereo not drawn) the results were HNF4A DNA FP 32*, ASAP1 inh -5, CSN inh 4 and ARFGAP1 inhibitor 2.
Screening O=c1c2c(nc3cc(-c4ccccc4Cl)[nH]n13)CCS2 returned HNF4A DNA FP -5, ASAP1 inh 7, CSN inh 81* and ARFGAP1 inhibitor -7.
Screening O=C1C(=Cc2cn(-c3ccccc3)nc2-c2ccc(OCc3ccccc3)cc2)SC(=S)N1CCS(=O)(=O)O returned HNF4A DNA FP -46, ASAP1 inh -2, CSN inh 29 and ARFGAP1 inhibitor 5.
`Cc1onc(-c2ccc3c(c2)OCO3)c1-c1ccc2[nH]ccc2c1` gave HNF4A DNA FP 2, ASAP1 inh 11, CSN inh -2 and ARFGAP1 inhibitor 0.
C/C=C/C(=O)Nc1cccc(C2=NOC3(C2)C[C@@H](C(N)=O)N(C(=O)/C(C)=C/C)C3)c1 (stereo partly drawn) was read as HNF4A DNA FP 2, ASAP1 inh -6, CSN inh 1 and ARFGAP1 inhibitor 0.
`CN(CC(=O)Nc1cccc(F)c1)C(=O)c1cc(-c2ccco2)nc2ccccc12` gave HNF4A DNA FP -16, ASAP1 inh -10, CSN inh 55* and ARFGAP1 inhibitor -15.
For Cc1ccc(N=C2NC(=O)/C(=C\c3ccco3)S2)cc1 the results were HNF4A DNA FP 4, ASAP1 inh 2, CSN inh 3 and ARFGAP1 inhibitor -8.
COc1ccccc1CNc1nc(NCc2ccccc2OC)c2sccc2n1 was read as HNF4A DNA FP 1, ASAP1 inh -12, CSN inh 0 and ARFGAP1 inhibitor 4.
Screening CCOc1ccc(C(=O)Nc2cccc(C(=O)O)c2)cc1Cl returned HNF4A DNA FP 3, ASAP1 inh 9, CSN inh -3 and ARFGAP1 inhibitor 15.
Screening COC(=O)c1cc(NC(=O)CC2SC(=Nc3ccccc3)N(CCc3c[nH]c4ccccc34)C2=O)cc(C(=O)OC)c1 (stereo not drawn) returned HNF4A DNA FP 3, ASAP1 inh 28*, CSN inh 2 and ARFGAP1 inhibitor 16.
`CCCCCCCCCCCCCCCC[n+]1ccc(C(N)=O)cc1` gave HNF4A DNA FP 15, ASAP1 inh -2, CSN inh 3 and ARFGAP1 inhibitor -20.
Screening COc1cc(C)ccc1OCCOc1cc(C)ccc1Cl returned HNF4A DNA FP 0, ASAP1 inh -4, CSN inh 0 and ARFGAP1 inhibitor 12.
Screening c1cc2cc(-c3c(-c4ccc5c(c4)OCO5)noc3-c3ccsc3)ccc2[nH]1 returned HNF4A DNA FP -23, ASAP1 inh 14, CSN inh -6 and ARFGAP1 inhibitor 29*.
CCN(CC)c1ccc(C(=C2C=CC(=[N+](CC)CC)C=C2)c2ccccc2)cc1 was read as HNF4A DNA FP 0, ASAP1 inh 0, CSN inh -3 and ARFGAP1 inhibitor 16.
For CC(C)OC(=O)c1nn2c(C(F)(F)F)cc(-c3ccc(Br)o3)nc2c1Br the results were HNF4A DNA FP 0, ASAP1 inh 2, CSN inh 0 and ARFGAP1 inhibitor -5.
CC(=O)N1CCN(C(=O)CCCNC(=O)c2ccc(Cl)cc2)CC1 was read as HNF4A DNA FP 2, ASAP1 inh -4, CSN inh 0 and ARFGAP1 inhibitor 4.
Screening CCCC1=NN2C(=N)/C(=C\c3ccc(SCc4ccco4)o3)C(=O)N=C2S1 returned HNF4A DNA FP 30 and CSN inh 76*.
COC(=O)[C@]12C[C@H](CC(=O)NCC3CCCCC3)C(=O)N(Cc3ccc4c(c3)OCO4)C1=C[C@H](COCc1ccccc1)O[C@@H]2C was read as ASAP1 inh 4 and ARFGAP1 inhibitor -7.
CCN(CC)CCOC(=O)c1ccc(N/C=C(/C#N)c2nc(-c3cccc(OC)c3)cs2)cc1 was read as HNF4A DNA FP 5, ASAP1 inh 0, CSN inh -2 and ARFGAP1 inhibitor -1.
Cc1ccc(S(=O)(=O)c2cc3c(=O)n4ccccc4nc3n(Cc3ccco3)c2=N)cc1 was read as HNF4A DNA FP -26, ASAP1 inh 4, CSN inh 38* and ARFGAP1 inhibitor 5.
Screening COc1cccc(-c2ccc3c(c2)O[C@@H](CN(C)Cc2cncnc2)[C@@H](C)CN([C@H](C)CO)S3(=O)=O)c1 returned HNF4A DNA FP 1, ASAP1 inh 7, CSN inh 2 and ARFGAP1 inhibitor 1.
Screening Cc1ccc(NC(=O)c2cc(-c3ccco3)nc3ccccc23)cc1S(=O)(=O)N1CCOCC1 returned HNF4A DNA FP -24, ASAP1 inh 2, CSN inh 37* and ARFGAP1 inhibitor 12.
CCCCNS(=O)(=O)c1ccc2nc(SCC(=O)Nc3sccc3C#N)[nH]c2c1 was read as HNF4A DNA FP 4, ASAP1 inh 27*, CSN inh 10 and ARFGAP1 inhibitor 23.
`CCOC(=O)c1cc(NC(=O)c2ccccc2)c(=O)oc1C(F)(F)F` gave HNF4A DNA FP 46*, ASAP1 inh -6, CSN inh 14 and ARFGAP1 inhibitor -3.
Screening Cc1sc2nc(CSc3nc4ccccc4c(=O)n3CCCN3CCOCC3)[nH]c(=O)c2c1C returned HNF4A DNA FP 34*, ASAP1 inh -12, CSN inh 17 and ARFGAP1 inhibitor 11.
COCCCn1c(=O)/c(=C\c2ccc(OC(F)F)c(OC)c2)s/c1=C(/C#N)C(=O)NCCOC was read as HNF4A DNA FP 74*, ASAP1 inh 5, CSN inh 57* and ARFGAP1 inhibitor 7.
For Cc1ccc2cc(CCNC(=O)c3ccc4c(c3)OCO4)c(=O)[nH]c2c1C the results were HNF4A DNA FP 34*, ASAP1 inh 1, CSN inh 7 and ARFGAP1 inhibitor 0.
`O=C(Cc1cccs1)NCc1cccc(F)c1` gave HNF4A DNA FP -2, ASAP1 inh -10, CSN inh 1 and ARFGAP1 inhibitor 2.
Cc1cc2nc(-c3ccco3)c(Cc3cccc(Cl)c3)n2c(C)c1Br was read as HNF4A DNA FP 6, ASAP1 inh 10, CSN inh 36* and ARFGAP1 inhibitor 4.
For Cc1cc2[nH]c(=O)c(=O)[nH]c2cc1S(=O)(=O)N1CCN(c2ccccc2)CC1 the results were HNF4A DNA FP 1, ASAP1 inh -6, CSN inh -1 and ARFGAP1 inhibitor 4.
For CC1=NN(c2ccccc2)C(=O)/C1=C\c1cn(CCC#N)nc1-c1ccc(Cl)cc1 the results were HNF4A DNA FP 35*, ASAP1 inh 9, CSN inh 0 and ARFGAP1 inhibitor -2.
For CN1CCC(N(C)C(=O)c2sc3cc(F)ccc3c2Cl)CC1 the results were HNF4A DNA FP 100*, ASAP1 inh 19, CSN inh 3 and ARFGAP1 inhibitor -4.
Screening COC(=O)c1cc2c(c3c4ccccc4n(S(=O)(=O)c4cccc(C)c4)c13)C(=O)N(C)C2 returned ASAP1 inh 1 and ARFGAP1 inhibitor -12.
Screening CCCC(C(=O)Nc1ccc(S(=O)(=O)N2CCCC2)cc1)c1ccccc1 (stereo not drawn) returned HNF4A DNA FP -1, ASAP1 inh 4, CSN inh 1 and ARFGAP1 inhibitor -11.
`CCN1/C(=C/c2ccc3ccccc3[n+]2CC)C=Cc2ccccc21` gave HNF4A DNA FP 44*, ASAP1 inh 1, CSN inh 23 and ARFGAP1 inhibitor 1.

Source: PubChem BioAssay (several laboratories)
